# Source: PubChem BioAssay
# Active and inactive are the calls of the source.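 Rule for the calls, unless noted: active = inhibition at or above 50% at 10 µM; inactive = inhibition below 50%.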
# What was measured:
# [1] = inhibitors of TNFa-induced NFkB p65 translocation, primary screen, imaging, HUVEC, MLSMR starter and 10KST1 sets (AID 438;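 active = inhibition above 20% together with a positive visual image hit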;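 note: compound added about 3h40 before a 20 min TNFalpha stimulation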;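 for inhibition: signal is the nuclear over cytoplasmic p65 intensity ratio per well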); details: HUVEC TNFa-induced p65 nuclear translocation; cell count: measured here: nuclei count (cytotoxicity indicator), at 2.08 µM; inhibition: at 2 µM, stronger effect = higher value, 0% TNFa-plus-vehicle, 100% no-TNFa wells
# [2] = reduction of polyQ htt aggregates in cells – imaging, exon1htt(103Q)mCFP cells, high-content imaging, primary screen (AID 483;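 active = visual image review flags a hit and inhibition of aggregation exceeds 20%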;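 note: compound exposure lasted 3 days before fixation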;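 for nuclei count: percent of the per-plate median nuclei count of sample wells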); details: exon1htt(103Q)mCFP cell line, aggregate imaging, at 2 µM; inhibition of aggregation: stronger effect = higher value; nuclei count: measured here: cell count, toxicity
# [3] = endothelial E-selectin expression blockers – imaging, HUVEC, immunofluorescence, MLSMR starter and 10KST1 sets, primary screen (AID 487;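 active = visually confirmed hit in the image check and inhibition above 20%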;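 for inhibition: signal is fraction of cell area covered by stained E-selectin grains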;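 for nuclei count: 100% = median nuclei count of all wells on the same plate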); details: HUVEC TNFalpha-induced E-selectin immunofluorescence imaging, at 2 µM; inhibition: stronger effect = higher value; nuclei count: measured here: cell number, toxicity
# [4] = target: Voltage-gated potassium channel subunit beta-2 (Rattus norvegicus) (UniProt P62483); assay: inhibitors of rat Kvbeta2 reductase activity – biochemical, NADPH fluorescence, primary screen (AID 622;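 active = fluorescence slope higher than the sample average by over 3 SD, cut at about -0.22 in these data, passing the limit was not always enough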;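 note: slope of raw intensity against log time taken from 70 to 1610 s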); details: recombinant KvBeta, 4-cyanobenzaldehyde reduction, at 10 µM, stronger effect = higher value
# Voltage-gated potassium channel subunit beta-2 (Rattus norvegicus), sequence (P62483 whole entry, looked up): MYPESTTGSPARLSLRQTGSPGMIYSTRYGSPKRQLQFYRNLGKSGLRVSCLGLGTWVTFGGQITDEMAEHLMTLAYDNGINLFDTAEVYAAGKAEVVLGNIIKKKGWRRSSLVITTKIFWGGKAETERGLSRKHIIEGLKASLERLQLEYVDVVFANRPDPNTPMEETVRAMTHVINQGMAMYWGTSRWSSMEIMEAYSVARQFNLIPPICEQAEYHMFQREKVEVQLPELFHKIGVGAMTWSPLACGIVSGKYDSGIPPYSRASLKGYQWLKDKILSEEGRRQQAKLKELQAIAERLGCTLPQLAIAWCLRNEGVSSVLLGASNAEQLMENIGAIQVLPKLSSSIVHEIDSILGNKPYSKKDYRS
# [5] = target: Voltage-gated potassium channel subunit beta-2 (Rattus norvegicus) (UniProt P62483); assay: enhancers of rat Kvbeta2 NADPH turnover – biochemical, NADPH fluorescence, primary screen (AID 623;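 active = NADPH fluorescence slope more negative than the mean of all samples by about 3 SD, 99.7% confidence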;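 note: fluorescence intensity change per second fitted from 20 to 320 s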); details: Recombinant KvBeta, NADPH fluorescence decrease slope, 10 min; at 10 µM; stronger effect = lower value
# [6] = target: Muscarinic acetylcholine receptor M4 (Homo sapiens) (UniProt P08173); assay: M4-linked GIRK flux change, two-sided – cell-based, HEK293 M4/GIRK, thallium flux, BTC-AM, M4 allosteric agonist project, primary screen (AID 625;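 active = fluorescence slope after compound addition differing from the mean of all tested samples at 99.7% confidence, mostly higher but some lower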;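 note: thallium influx through GIRK channels coupled to M4 in HEK293 cells with BTC-AM dye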); details: at 10 µM, actives lie on both sides
# Muscarinic acetylcholine receptor M4 (Homo sapiens), sequence (P08173 whole entry, looked up): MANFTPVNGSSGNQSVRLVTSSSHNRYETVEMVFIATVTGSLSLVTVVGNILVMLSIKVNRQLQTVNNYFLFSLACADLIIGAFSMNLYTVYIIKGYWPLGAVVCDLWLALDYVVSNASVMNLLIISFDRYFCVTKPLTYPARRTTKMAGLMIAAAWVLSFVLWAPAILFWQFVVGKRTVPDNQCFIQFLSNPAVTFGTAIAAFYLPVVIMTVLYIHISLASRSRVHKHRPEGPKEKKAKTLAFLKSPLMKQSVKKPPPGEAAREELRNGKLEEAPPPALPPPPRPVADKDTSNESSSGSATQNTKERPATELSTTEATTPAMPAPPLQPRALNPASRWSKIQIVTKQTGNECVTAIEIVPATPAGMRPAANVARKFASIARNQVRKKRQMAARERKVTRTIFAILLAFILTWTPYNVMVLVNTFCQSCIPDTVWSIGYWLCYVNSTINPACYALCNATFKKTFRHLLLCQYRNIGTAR
# Procedure, shortened: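 Material – HEK293 cells with M4 receptor and GIRK channels · Buffer or medium – pH 7.3 thallium assay buffer · Doses – one dose, 10 µM final · Timing – cells overnight at 37 °C, BTC-AM loading 1 h, reads 2 min total · Measured by – kinetic fluorescence with BTC-AM dye · Controls – carbachol and DMSO controls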
# [7] = blockers of RIG-like receptor reporter activation – cell-based, Sendai virus stimulus, luciferase, 10K MLSCN set, TLR/RLR signaling modifier project, primary screen (AID 602276); details: HEK293 RL24 IRF3 luciferase reporter, at 10 µM, stronger effect = higher value;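 note: firefly luciferase from ISG56 promoter only with Renilla not read in this screen; 0% = Sendai virus plus DMSO and 100% = medium plus DMSO without virus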
# [8] = TLR3 IRF3 reporter activation blockers – cell-based, poly I:C stimulus, luciferase, 10K MLSCN set, primary screen (AID 602277;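 active = inhibition of the reporter signal at or above 50%; inactive = inhibition below 50%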); details: HEK293-TLR3 RL24 IRF3 luciferase reporter, at 10 µM, stronger effect = higher value
Structure (SMILES),cell count [1],inhibition [1],inhibition of aggregation [2],nuclei count [2] [%],inhibition [3],nuclei count [3] [%],fluorescence slope [4],NADPH fluorescence slope [5],fluorescence slope [6],inhibition [7],inhibition [8]
CCn1c(C(=O)N2CCCC(C(=O)O)C2)cc2sccc21 (stereo not drawn),335,26.3% (active),-57.1% (inactive),115,-32.2% (inactive),115,-0.485 (inactive),8.2e-05 (inactive),0.00595 (inactive),-2.79% (inactive),-4.5% (inactive)
O=P(O)(O)c1ccccc1OCCOCCOc1ccccc1P(=O)(O)O,311,-0.9% (inactive),8% (inactive),60.2,-21.3% (inactive),86.4,-0.308 (inactive),-5.3e-05 (inactive),0.00635 (inactive),11.2% (inactive),15.3% (inactive)
O=C(Cn1cnc2c(nnn2-c2ccc(F)cc2)c1=O)NCc1ccco1,657,9.2% (inactive),-33.9% (inactive),78.6,-8.8% (inactive),122,-0.596 (inactive),-4.4e-06 (inactive),0.00537 (inactive),5.73% (inactive),12% (inactive)
Cn1nc(-c2ccc(C(=O)N3CCN(c4ccccc4)CC3)cc2)c2ccccc2c1=O,769,-4% (inactive),10.9% (inactive),90.3,-13.7% (inactive),110,-0.552 (inactive),-4.4e-05 (inactive),0.00744 (inactive),-31.8% (inactive),-26.4% (inactive)
O=C(COC(=O)c1ccc(NS(=O)(=O)c2ccc3c(c2)OCCO3)cc1)NCC1CCCO1 (stereo not drawn),424,-18.3% (inactive),11.2% (inactive),69.5,1.1% (inactive),100,-0.555 (inactive),-3.4e-05 (inactive),0.00638 (inactive),4.88% (inactive),19.1% (inactive)
CC(=O)CC(=O)Nc1ccccc1NC(C)=O,470,6.5% (inactive),-2.9% (inactive),108,-17.4% (inactive),110,-0.579 (inactive),-2.4e-05 (inactive),0.00558 (inactive),14.2% (inactive),15% (inactive)
Cc1ccc(-c2ccc(/C=N/n3cnnc3)o2)cc1Cl,432,-1.5% (inactive),2.7% (inactive),85.3,10.4% (inactive),110,-0.555 (inactive),-1.9e-05 (inactive),0.00662 (inactive),3.11% (inactive),-7.7% (inactive)
CC(C)CCNC(=O)NC(=O)CSc1nnc(-c2ccccc2F)n1N,572,0.4% (inactive),-5.6% (inactive),104,-223% (inactive),178,-0.517 (inactive),9.8e-05 (inactive),0.00509 (inactive),-9.04% (inactive),-3.83% (inactive)
CC1(c2ccc(OC(F)F)cc2)NC(=O)N(CC(=O)Nc2ccc3c(c2)OCO3)C1=O (stereo not drawn),404,-6.6% (inactive),-11.2% (inactive),109,-7.1% (inactive),107,-0.576 (inactive),-6.3e-05 (inactive),0.00647 (inactive),-3.26% (inactive),2.25% (inactive)
O=C(Nc1ccc(S(=O)(=O)NC2CCCC2)cc1)c1cnccn1,288,1.5% (inactive),0.6% (inactive),97.1,-54% (inactive),117,-0.543 (inactive),-1.1e-05 (inactive),0.00448 (inactive),10.3% (inactive),11.7% (inactive)
Cc1ccc(N2CC(C(=O)N3CCN(C(=O)c4ccco4)CC3)CC2=O)cc1 (stereo not drawn),600,2.2% (inactive),-16.3% (inactive),114,-39.1% (inactive),100,-0.571 (inactive),-5.1e-05 (inactive),0.00509 (inactive),17.5% (inactive),21.1% (inactive)
Cn1nc(-c2ccc(C(=O)NCC3CCCO3)cc2)c2ccccc2c1=O (stereo not drawn),796,-3.5% (inactive),37.8% (inactive),104,-18.3% (inactive),116,-0.574 (inactive),-5.3e-05 (inactive),0.00681 (inactive),19.3% (inactive),31.4% (inactive)
O=C(NC1CCCC1)c1ccc(S(=O)(=O)N2CCCC2)cc1,452,-8% (inactive),1.5% (inactive),104,-93.7% (inactive),120,-0.344 (inactive),-1.7e-05 (inactive),0.0102 (inactive),-19.5% (inactive),-26.9% (inactive)
Nc1nonc1-c1noc(-c2ccccc2Br)n1,384,-1.6% (inactive),-6.3% (inactive),63,-23.9% (inactive),112,-0.252 (inactive),-2.2e-05 (inactive),0.00797 (inactive),5.89% (inactive),-26.2% (inactive)
Cc1occc1C(=O)Nc1cccc2ccccc12,670,5.2% (inactive),16.6% (inactive),97.2,-185% (inactive),100,-0.546 (inactive),7.3e-06 (inactive),0.00507 (inactive),-27.7% (inactive),-86.3% (inactive)
N#CC1=C(N)N(c2ccccc2)C2=C(C(=O)CCC2)C1c1cccs1 (stereo not drawn),610,0% (inactive),3.8% (inactive),108,-53.5% (inactive),98.1,-0.362 (inactive),-4.2e-05 (inactive),0.00595 (inactive),-12.6% (inactive),-9.24% (inactive)
CCCCCn1c(=O)[nH]c2cc(C(=O)NCCCN3CCCCC3)ccc2c1=O,255,-2.1% (inactive),-0.1% (inactive),77.4,-32.3% (inactive),109,-0.298 (inactive),-5.4e-05 (inactive),0.00603 (inactive),7.49% (inactive),6.91% (inactive)
Cc1cc(C(=O)Nc2cc(C)n(Cc3ccc(Cl)cc3)n2)no1,240,9.5% (inactive),-10.6% (inactive),98.8,-39.5% (inactive),88.4,-0.483 (inactive),-1.4e-05 (inactive),0.0053 (inactive),-11.3% (inactive),-27.1% (inactive)
COC(=O)c1cc(O)c(OCc2ccccc2)c(O)c1,775,-2.2% (inactive),20.1% (inactive),112,-8.4% (inactive),112,-0.552 (inactive),4.3e-05 (inactive),0.00449 (inactive),-22% (inactive),-58.4% (inactive)
COc1ccccc1N1CCN(C(=O)c2ccc(CS(=O)(=O)c3ccccc3OC)o2)CC1,550,-12.7% (inactive),-6.3% (inactive),110,-68.7% (inactive),113,-0.478 (inactive),3.4e-05 (inactive),0.00677 (inactive),6.55% (inactive),15.7% (inactive)
CCn1c2ccccc2c2cc(NC(=O)Cc3ccc(S(=O)(=O)N4CCOCC4)s3)ccc21,343,-0.2% (inactive),29.4% (inactive),115,-10.9% (inactive),109,-0.502 (inactive),1e-05 (inactive),0.00333 (inactive),25.9% (inactive),26.4% (inactive)
CC(NC(=O)c1ccco1)C(c1cccs1)N1CCN(c2ccc(F)cc2)CC1 (stereo not drawn),519,-0.2% (inactive),-0.1% (inactive),82,-22.2% (inactive),114,-0.489 (inactive),0.000157 (inactive),0.00654 (inactive),11.9% (inactive),12.2% (inactive)
c1ccc2[nH]c(CSc3nnc(-c4ccncc4)o3)nc2c1,388,-5% (inactive),5.8% (inactive),83,-20.9% (inactive),90.8,-0.497 (inactive),1e-06 (inactive),0.00421 (inactive),7.74% (inactive),13.2% (inactive)
CC(C)NC(=O)NC(=O)COc1cccc2c1OC(C)(C)C2,749,-10.1% (inactive),-13.5% (inactive),105,-16.4% (inactive),100,-0.556 (inactive),-2.9e-05 (inactive),0.00684 (inactive),17.1% (inactive),29.7% (inactive)
CCOCC(=O)Nc1nc2ccc(OC)cc2s1,411,2.9% (inactive),-11.8% (inactive),102,-85.2% (inactive),127,-0.522 (inactive),-0.000124 (inactive),0.00427 (inactive),-34.1% (inactive),-111% (inactive)
CCn1c(=O)n(CC(=O)NCc2ccccc2OC)c(=O)c2ccccc21,467,-30.1% (inactive),-16.5% (inactive),100,-106% (inactive),92,-0.555 (inactive),-4.7e-05 (inactive),0.00528 (inactive),18.2% (inactive),23.1% (inactive)
Nn1c(CSc2nc3ccccc3o2)nnc1CSc1nc2ccccc2o1,449,-13.4% (inactive),24.5% (inactive),85.3,29.7% (inactive),86,-0.408 (inactive),5.7e-05 (inactive),0.00537 (inactive),9.57% (inactive),17% (inactive)
CCn1ncc(C2=NOC(C(=O)NCc3ccc(Cl)cc3)C2)c1C (stereo not drawn),576,13.4% (inactive),-30.2% (inactive),36.3,-240% (inactive),102,-0.421 (inactive),2.6e-05 (inactive),0.0055 (inactive),2.33% (inactive),86.7% (active)
